CAL PDZ FP-1: CAL PDZ peptide-binding inhibitors, primary screen, biochemical, fluorescence polarization, Cer-tagged CAL PDZ, HTS | Golgi-associated PDZ and coiled-coil motif-containing protein (Homo sapiens), Q9HD26 | purified CAL PDZ, TMR-peptide fluorescence polarization, 1 h | inhibition, % at 20 µM | 330,000 compounds, 0.02% hits | AID 504414, 2011;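 active = highest replicate inhibition of at least 40%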
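Material: tagged CAL PDZ protein CerCALP, purified; buffer or medium: sodium phosphate/NaCl buffer pH 7.4 with TCEP, IgG, Thesit; also added: fluorescent TMR peptide probe; schedule: 1 h incubation at room temperature before polarization reading; technique: fluorescence polarization from S- and P-plane intensities, G-factor corrected; control set: unlabelled peptide and DMSO controls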
PKA-R2B activ: activators of PKA-R2B holoenzyme, primary screen, biochemical, fluorescence polarization, Cy5-IP20, human. PKA-R2B holoenzyme dissociation; R2B truncated from residue 108, S112A mutant; 0% DMSO only, 100% 113 µM cGMP. activation, % at 11.4 µM. 340,000 compounds, 0.079% hits. AID 504700, 2011;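 active = activation above a cutoff set at the mean over all compounds plus 3 SD, cut at about 18% in these data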;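 also: higher means more holoenzyme dissociation and a rise in polarization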
Target sequence (P31323 whole entry, looked up, other chains not shown, the tested form may be a part): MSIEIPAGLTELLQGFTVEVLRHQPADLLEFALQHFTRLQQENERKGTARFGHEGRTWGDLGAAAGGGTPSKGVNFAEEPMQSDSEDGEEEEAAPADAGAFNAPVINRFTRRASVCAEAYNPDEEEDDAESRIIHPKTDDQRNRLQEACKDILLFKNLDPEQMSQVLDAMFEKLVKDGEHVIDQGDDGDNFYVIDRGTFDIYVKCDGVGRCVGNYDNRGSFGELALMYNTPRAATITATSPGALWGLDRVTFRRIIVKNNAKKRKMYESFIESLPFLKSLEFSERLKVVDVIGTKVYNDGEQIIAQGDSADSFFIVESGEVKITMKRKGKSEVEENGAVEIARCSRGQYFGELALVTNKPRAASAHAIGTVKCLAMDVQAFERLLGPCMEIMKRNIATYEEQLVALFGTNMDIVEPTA
NTR1 agonist: agonists of human NTR1, primary screen, imaging, U2OS cells, beta-arrestin-GFP, high content; NTR1-U2OS beta-arrestin-GFP spot imaging, agonist mode; Neurotensin receptor type 1 (Homo sapiens), P30989; 330,000 compounds, 0.17% hits; activation, % at 20 µM;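 active = activation at or above 40% of the spot to cytoplasm intensity ratio, with at least 20 cells analyzed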
PKA-R1A act: activators of PKA-R1A holoenzyme, primary screen, biochemical, fluorescence polarization, Cy5-IP20, bovine R1A, mouse PKAc. cAMP-dependent protein kinase type I-alpha regulatory subunit (Bos taurus) + …. PKA-R1A dissociation; scaled: DMSO 0%, 113 µM cGMP 100%. activation, % at 11.4 µM. 340,000 compounds, 0.083% hits. AID 504707, 2011;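 active = percent activation above the mean of all tested compounds plus 3 SD, cut at about 19% in these data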;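 also: higher means more PKAc released from R1A so a rise in polarization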
dFosB activator: activators of delta FosB homodimer, primary screen, biochemical, fluorescence polarization, TAMRA-CDK5 oligo, single point | Protein FosB (Mus musculus), P13346 | activation, % at 25 µM | 340,000 compounds, 0.99% hits | purified delta FosB; percent of positive-control signal above neutral wells;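 active = mean activation above about 17%, with every replicate also reaching it, limit read from the data, passing the limit was not always enough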
CAL PDZ FP-2: untagged CAL PDZ binding inhibitors, primary screen, biochemical, fluorescence polarization, HTS; inhibition, % at 24.9 µM; Golgi-associated PDZ and coiled-coil motif-containing protein (Homo sapiens), Q9HD26; purified CAL PDZ, TMR-peptide fluorescence polarization, 1 h; 300,000 compounds, 0.92% hits;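 active = mean inhibition of at least 30% with at least half of replicates also reaching 30%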
A number is an active result; – = inactive; · = not tested or not shown. Hits are enriched below; roughly 2% of the tested compounds scored in any of these assays.

SMILES	CAL PDZ FP-1	PKA-R2B activ	NTR1 agonist	PKA-R1A act	dFosB activator	CAL PDZ FP-2
CCCCOC(=O)c1ccc(OC(=O)c2cccnc2)cc1	–	–	–	–	–	33
Cc1ccc(OCCOc2cccc(Br)c2)c([N+](=O)[O-])n1	–	–	–	–	–	–
Brc1cccc(CNCC2CCCO2)c1 (centres undefined)	54	–	–	–	–	–
OCC1(Cc2ccc(Cl)cc2)CCN(Cc2ccc(F)c(F)c2)CC1	–	–	–	–	–	65.9
CCCCNC(=O)Nc1ccccc1CC	–	–	–	–	–	69
Cc1ccc(N(CC(=O)NCCSCc2ccco2)S(C)(=O)=O)cc1	–	–	–	–	–	–
Cc1ccccc1CNS(=O)(=O)c1c(C(=O)N2CCCC2)c(C)n(C)c1C	–	–	–	–	–	–
Cc1ccc(-n2c(O)c(C=Nc3ccc4c(c3)OCO4)c3ccccc3c2=O)cc1C	–	–	–	–	–	–
CCc1ccc2nc(N(CCN(C)C)C(=O)c3ccc4ccccc4c3)sc2c1	–	–	–	–	22	69
COC(=O)[C@@H](NC(=O)c1ccccc1OC1CCN(S(C)(=O)=O)CC1)C(C)C	–	–	–	–	–	·
CCc1cccc(CC)c1NC(=O)C1CCN(C(=O)c2ccco2)CC1	–	–	–	–	–	–
O=C(COC(=O)c1cc(Br)ccc1O)NNC(=O)c1cccs1	–	–	–	–	29	–
OC(CNCC1CCCO1)Cn1c2ccc(Cl)cc2c2cc(Cl)ccc21 (centres undefined)	–	–	–	–	–	43.8
C[C@@H]1CN([C@@H](C)CO)C(=O)CCCn2nncc2CO[C@@H]1CN(C)C(=O)Nc1ccc(C(C)(C)C)cc1	·	–	·	–	·	·
CC(C)(CC(=O)c1ccccc1)CC(=O)c1ccccc1	–	–	·	–	–	–
CC(=O)c1cnc2nc(SCc3ccc(Cl)cc3)nn2c1C	·	–	–	–	–	178.5
Cc1nc2c(o1)C(=O)c1ccccc1C2=Nc1ccccc1	–	–	·	–	–	–
C=CC[C@@H](CC(=O)N[C@H](CO)Cc1ccccc1)C(=O)NCCOC(=O)[C@@H](CC=C)CC(=O)OC(C)(C)C	–	–	–	–	–	–
CC(C)CC1Nc2ccc(C(=O)NCCCN3CCCCC3C)cc2NC1=O (centres undefined)	–	–	–	–	–	–
COc1ccc(OC)c(NC(=O)CSc2nc3n[nH]c(C)c3c(=N)n2-c2cccc(Cl)c2C)c1	–	–	–	–	–	–
O=C(C[n+]1ccc(CCSc2ccc(F)cc2)cc1)c1ccccc1	–	–	–	–	85	–
COc1ccccc1C1CC(c2ccccc2)=NN1S(=O)(=O)c1ccccc1 (centres undefined)	–	–	–	–	–	–
COc1ccc(-c2cc(C(=O)Nc3cccnc3Cl)no2)cc1OC	–	–	–	–	–	–
CCOC(=O)N1CCN(C(=O)CNCc2cccs2)CC1	–	–	–	–	–	47
CCCCOCCCNC(=O)CCCOc1ccccc1	–	–	–	–	–	–
SMILES	CAL PDZ FP-1	PKA-R2B activ	NTR1 agonist	PKA-R1A act	dFosB activator	CAL PDZ FP-2
O=[N+]([O-])c1ccc(NC2CCCC2)cc1	–	–	–	–	–	–
O=C(Cc1ccccc1)N/N=C/c1cc(Br)cc(Cl)c1O	·	–	–	–	54	–
CCN1CCN(CCCNC(=O)c2ccc3c(c2)NC(=O)/C(=C\c2cccc(C)c2)S3)CC1	–	–	–	–	–	–
Cc1ccc2nc(-c3ccc(NC(=O)c4ccco4)cc3)[nH]c2c1	·	–	–	–	43	–
NC(=O)NC(CC(=O)NNC(=O)c1ccccn1)c1ccccc1Cl (centres undefined)	–	–	–	–	–	109
Cc1ccc2[nH]c3nc(N/N=C/c4cccc(O)c4)nnc3c2c1	–	–	–	–	21	–
COc1ccc(/C=C/C(=O)OCC(=O)c2ccc(S(=O)(=O)N3CCCCC3)cc2)cc1OC	–	–	–	–	84	·
CCOC(=O)N1CCN(C(=O)C2CCN(C(=O)c3ccc([N+](=O)[O-])cc3)CC2)CC1	–	–	–	–	–	76.8
Fc1ccc(-[n+]2nc(Nc3ccccc3)sc2-c2c3ccccc3cc3ccccc23)cc1	–	–	–	–	31	–
CC(=O)c1cccc(NS(=O)(=O)c2ccc(N/C=C/C(=O)c3ccc(F)cc3)cc2)c1	–	–	–	–	–	–
COc1cc(C(=O)N2CCN(S(=O)(=O)c3cccs3)CC2)cc(OC)c1C	–	–	–	–	–	58
CN(C(=O)c1ccccc1F)C(c1ccccc1)c1ccccc1	–	–	–	–	–	42
O=C(CNC(=O)c1cccc([N+](=O)[O-])c1)NC1CCCc2ccccc21 (centres undefined)	–	–	–	–	–	35
O=C(CC1C(=O)NCCN1Cc1cccc(F)c1)NCCCCCN1CCOCC1 (centres undefined)	–	–	–	–	–	48.3
Cc1c(S(=O)(=O)N2CCN(c3ccc(F)cc3)CC2)c(=O)n(C)c(=O)n1C	–	–	–	–	–	–
COc1ccc(NC(=O)CCNS(=O)(=O)c2ccc3c(c2)CC(C)N3C(=O)C2CC2)cc1 (centres undefined)	–	–	–	–	–	34
C(C#CCCCCCCCCC[n+]1ccccc1)#CCCCCCCCCC[n+]1ccccc1	–	–	·	–	49	–
CN(C)CCN(C(=O)c1ccc2ccccc2c1)c1nc2ccc(F)cc2s1	–	–	–	–	26	–
